Changes are numbered by the printed parent chain.
Tests used:
QacR(E57Q) [1] = target: T1, QacR(E57Q) (Staphylococcus aureus, UniProt P0A0N4, E57Q); assay: Isothermal titration calorimetry, QacR; type: binding
T1 sequence (P0A0N4 1-188 E57Q): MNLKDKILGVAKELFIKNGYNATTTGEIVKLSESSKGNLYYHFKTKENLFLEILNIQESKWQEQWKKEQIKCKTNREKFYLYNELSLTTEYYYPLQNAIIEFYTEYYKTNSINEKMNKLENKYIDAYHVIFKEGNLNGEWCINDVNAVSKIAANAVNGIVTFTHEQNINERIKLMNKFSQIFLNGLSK

QacR(E58Q) = target: T2, QacR(E58Q) (Staphylococcus aureus, UniProt P0A0N4, E58Q); assay: Isothermal titration calorimetry, QacR; type: binding
T2 sequence (P0A0N4 1-188 E58Q): T1 sequence (P0A0N4 1-188 E57Q) with Q57E, E58Q

wt QacR = target: T3, wt QacR (Staphylococcus aureus, UniProt P0A0N4); assay: Isothermal titration calorimetry, wt QacR; type: binding
T3 sequence (P0A0N4 1-188): T1 sequence (P0A0N4 1-188 E57Q) with Q57E

QacR(E57Q/E58Q) [2] = target: T4, QacR(E57Q/E58Q) (Staphylococcus aureus, UniProt P0A0N4, E57Q/E58Q); assay: Isothermal titration calorimetry, QacR; type: binding
T4 sequence (P0A0N4 1-188 E57Q/E58Q): T1 sequence (P0A0N4 1-188 E57Q) with E58Q

mutant QacR proteins = assay: Intrinsic tryptophan fluorescence quenching, mutant QacR proteins compared to wt; type: binding, Staphylococcus aureus; conditions: all mutant QacR proteins of Table 2 vs wt QacR
Method in brief: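 C-terminally His6-tagged QacR variants were expressed in E. coli DH5α, Ni2+-NTA purified, and dialysed into 1 M NaCl, 20 mM Tris-HCl, 5% glycerol, pH 7.5. Kd was derived from quenching of intrinsic tryptophan fluorescence intensity on ligand titration. Ligands came from 2.5 mM stocks in water, diluted in 100 mM NaCl, 15 mM Tris-HCl, 2.5% glycerol, pH 7.5. Each Kd is the mean of three independent experiments.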

QacR(E57Q/E58Q) [3] = target: T4, QacR(E57Q/E58Q); assay: Intrinsic tryptophan fluorescence quenching, QacR; type: binding
QacR(E57Q) [4] = target: T1, QacR(E57Q); assay: Intrinsic tryptophan fluorescence quenching, QacR; type: binding
QacR(E57A) = target: T5, QacR(E57A) (Staphylococcus aureus, UniProt P0A0N4, E57A); assay: Intrinsic tryptophan fluorescence quenching, QacR; type: binding
T5 sequence (P0A0N4 1-188 E57A): T1 sequence (P0A0N4 1-188 E57Q) with Q57A

Cc1cc(N)c2ccccc2[n+]1CCCCCCCCCC[n+]1c(C)cc(N)c2ccccc21 [Dq, dequalinium]
Kd (QacR(E57Q) [1]): 1950 ± 180 nM
Kd (QacR(E58Q)): 2400 ± 200 nM
Kd (wt QacR): 1300 ± 300 nM
Kd (QacR(E57Q/E58Q) [2]): 5200 ± 3800 nM
decrease in binding affinity compared to wt QacR (QacR(E57Q/E58Q) [2]; QacR(E57Q/E58Q) vs wt QacR, ITC): 4 fold

CN(C)c1ccc(C(=C2C=CC(=[N+](C)C)C=C2)c2ccccc2)cc1 [MG, malachite green]
change in binding affinity of mutant QacR proteins compared to wt QacR (mutant QacR proteins): ≤ 2.4 fold
Kd (QacR(E57Q/E58Q) [3]): 1990 ± 80 nM
Kd (QacR(E57Q) [4]): 1770 ± 170 nM
Kd (QacR(E57A)): 2980 ± 230 nM

COc1ccc2cc3[n+](cc2c1OC)CCc1cc2c(cc1-3)OCO2 [Be, berberine]
Kd (QacR(E57Q/E58Q) [3]): 320 ± 150 nM
increase in binding affinity compared to wt QacR (QacR(E57Q/E58Q) [3]; QacR(E57Q/E58Q) vs wt QacR): 9 fold
Kd (QacR(E57Q) [4]): 1390 ± 150 nM
Kd (QacR(E57A)): 1880 ± 230 nM
